The subject of test [1] is CCRF-CEM. The test can be described thus: Induction of early stage apoptosis in human CCRF-CEM cells at 1 uM after 48 hrs by annexin V-FITC/propidium iodide staining relative to control. Type of test: functional. The gist of the method: (§1)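 CCRF-CEM cells treated with compound at 1.0, 2.5 or 5 μM for 48 h, alongside untreated controls. Stained with annexin V-FITC/PI kit and analysed by flow cytometry, 488 nm laser. Early apoptosis counted as annexin V+/PI−; late apoptosis or necrosis as double positive.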

Test [2] concerns CCRF-CEM. The test is described as follows: Induction of late stage apoptosis in human CCRF-CEM cells at 5 uM after 48 hrs by annexin V-FITC/propidium iodide staining relative to control. It counts as functional. The gist of the method:
as §1

Test [3] concerns CCRF-CEM. The test can be described thus: Induction of late stage apoptosis in human CCRF-CEM cells at 2.5 uM after 48 hrs by annexin V-FITC/propidium iodide staining relative to control. Type of test: functional. The gist of the method: as §1
In test [4] the test system is CCRF-CEM. The test can be described thus: Induction of late stage apoptosis in human CCRF-CEM cells at 1 uM after 48 hrs by annexin V-FITC/propidium iodide staining relative to control. It counts as functional. The gist of the method:
as §1

Test [5] has as its system CCRF-CEM. The test is described as follows: Antiproliferative activity against human CCRF-CEM cells after 48 hrs by MTT assay. Type of test: functional, cell-based. The gist of the method:
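CCRF-CEM cells in RPMI 1640 with 10% FBS, penicillin/streptomycin, 37 °C, 5% CO2, seeded at 2 × 10⁵ cells/mL. Compounds added at various concentrations, each in quintuplicate, for 48 h. Growth read by MTT. IC50 taken as the concentration giving 50% growth inhibition.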
In general terms: Formazan colour is commonly taken as a measure of viable cells.

Test [6] relates to CCRF-CEM. The test can be described thus: Induction of early stage apoptosis in human CCRF-CEM cells at 2.5 uM after 48 hrs by annexin V-FITC/propidium iodide staining relative to control. It counts as functional. The gist of the method:
as §1

Test [7] deals with CCRF-CEM. The test can be described thus: Induction of apoptosis in human CCRF-CEM cells assessed as accumulation at sub-G0 phase after 24 hrs by flow cytometry. Type of test: functional, cell-based. The gist of the method:
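CCRF-CEM cells exposed to compound at 0.5, 1.0 or 2.5 μM for 24 h at 37 °C, alongside untreated controls. Cells washed twice in PBS, fixed in ice-cold 70% ethanol at 4 °C for 1–2 h, then stained with propidium iodide. Sub-diploid (sub-G0) DNA peak measured by flow cytometry, 488 nm argon laser.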

Test [8] relates to CCRF-CEM. The test is described as follows: Induction of early stage apoptosis in human CCRF-CEM cells at 5 uM after 48 hrs by annexin V-FITC/propidium iodide staining relative to control. Type of test: functional. The gist of the method:
as §1

The next test deals with K562. The test is described as follows: Antiproliferative activity against human K-562 cells by MTT assay. It counts as functional, cell-based. The gist of the method:
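K562 cells seeded at 2 × 10⁵ cells/mL. Compound added at various concentrations in quintuplicate, then incubated. Viability read by MTT. IC50 is the concentration inhibiting growth by 50%.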

A further test relates to HL-60. The test can be described thus: Antiproliferative activity against human HL-60 cells by MTT assay. It counts as functional, cell-based. The gist of the method: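 HL60 cells in RPMI 1640 with 10% FBS, penicillin/streptomycin, 37 °C, 5% CO2, seeded at 2 × 10⁵ cells/mL. Compound added at various concentrations in quintuplicate, then incubated. Viability read by MTT. IC50 is the concentration giving 50% growth inhibition.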

`COc1cc(Cn2c3ccccc3c(=O)c3ccccc32)cc(OC)c1`: the Activity with CCRF-CEM [1] was 9.5%; in the test on CCRF-CEM [2], 41.6%; with CCRF-CEM [3], 33.6%; with CCRF-CEM [4], 10%; with CCRF-CEM [6] it was 27.4%; in the test on CCRF-CEM [7], “Dose-dependent effect”. The Activity in the test on CCRF-CEM [8] is 21.7%. The half-inhibitory concentration (IC50) with CCRF-CEM [5] amounted to 0.7 µM; in the test with K562 it was 11.4 µM; in the test on HL-60, 0.6 µM.

Regarding `CCCOc1cc(Cn2c3ccccc3c(=O)c3ccccc32)cc(OCCC)c1`, the 50% inhibitory concentration (IC50) in the test on CCRF-CEM [5] turned out to be 39.1 µM.

The compound `O=c1c2ccccc2n(Cc2cccc(C(F)(F)F)c2)c2ccccc12` had an IC50 in the test with CCRF-CEM [5] of 36 µM.

The compound `COc1cc(CN2CCC(=O)CC2)cc(OC)c1OC` displayed an IC50 in the test on CCRF-CEM [5] of over 100 µM.

Regarding `Cc1cccc(Cn2c3ccccc3c(=O)c3ccccc32)c1`, in the test with CCRF-CEM [5], the midpoint of inhibition, the IC50, lay at 8.8 µM.

In the test on CCRF-CEM [5], `CCCCOc1cc(Cn2c3ccccc3c(=O)c3ccccc32)cc(OCCCC)c1` showed an IC50 of over 100 µM.

`COc1cccc(Cn2c3ccccc3c(=O)c3ccccc32)c1`: the IC50 in the test on CCRF-CEM [5] is over 100 µM.

Regarding `O=c1c2ccccc2n(Cc2ccccc2)c2ccccc12`, the IC50 in the test on CCRF-CEM [5] was 52 µM.

In the test with CCRF-CEM [5], `COc1ccc(Cn2c3ccccc3c(=O)c3ccccc32)cc1` registered a half-maximal inhibitory concentration (IC50) of over 100 µM.

Compound `O=c1c2ccccc2[nH]c2ccccc12` [ACRIDONE] yielded an IC50 in the test on CCRF-CEM [5] of over 100 µM.

Regarding `CCOc1cc(Cn2c3ccccc3c(=O)c3ccccc32)cc(OCC)c1`, in the test with CCRF-CEM [5], 6.7 µM corresponded to half-maximal inhibition (IC50).

`O=c1c2ccccc2n(Cc2cccc(F)c2)c2ccccc12` registered an IC50 with CCRF-CEM [5] of 62 µM.

In the test with CCRF-CEM [5], `O=c1c2ccccc2n(Cc2cc(OCc3ccccc3)cc(OCc3ccccc3)c2)c2ccccc12` gave an IC50 of over 100 µM.

Compound `COc1cc(Cn2c3ccccc3c(=O)c3ccccc32)cc(OC)c1OC` had an IC50 in the test with CCRF-CEM [5] of 1.5 µM.

As usually defined, the IC50 is the concentration that inhibits the measured activity by half. High values mean a need for much substance, low ones inhibition by little substance.

The values above are taken from ChEMBL document CHEMBL1158185, “Synthesis and potent antileukemic activities of 10-benzyl-9(10H)-acridinones” (Bioorg Med Chem, 2008).
